# Results published in ChEMBL document CHEMBL1671676, “In vitro activity of nemonoxacin, a novel nonfluorinated quinolone, against 2,440 clinical isolates” (2009).
# Key:
# Type in all cases: functional
# Enterobacter cloacae [1] = assay: Antibacterial activity against Enterobacter cloacae assessed as percent cumulative susceptible isolates at minimum inhibitory concentration of 2 ug/ml by CLSI broth microdilution method; design: scale not given: the % may be the effect or the level left
# Pseudomonas aeruginosa [2] = assay: Antibacterial activity against Pseudomonas aeruginosa assessed as percent cumulative susceptible isolates at minimum inhibitory concentration of 0.06 ug/ml by CLSI broth microdilution method; design: scale not given: the % may be the effect or the level left
# [3] = system: Stenotrophomonas maltophilia; assay: Antibacterial activity against Stenotrophomonas maltophilia assessed as percent cumulative susceptible isolates at minimum inhibitory concentration of 0.06 ug/ml by CLSI broth microdilution method; design: scale not given: the % may be the effect or the level left
# Escherichia coli [4] = assay: Antibacterial activity against Escherichia coli assessed as percent cumulative susceptible isolates at minimum inhibitory concentration of 8 ug/ml by CLSI broth microdilution method; design: scale not given: the % may be the effect or the level left
# Enterococcus faecium [5] = assay: Antibacterial activity against Enterococcus faecium assessed as percent cumulative susceptible isolates at minimum inhibitory concentration of 1 ug/ml by CLSI broth microdilution method; design: scale not given: the % may be the effect or the level left
# Streptococcus pneumoniae = assay: Antibacterial activity against Streptococcus pneumoniae assessed as percent cumulative susceptible isolates at minimum inhibitory concentration of 0.5 ug/ml by CLSI broth microdilution method; design: scale not given: the % may be the effect or the level left
# Staphylococcus aureus [6] = assay: Antibacterial activity against Levofloxacin-susceptible Staphylococcus aureus assessed as percent cumulative susceptible isolates at minimum inhibitory concentration of <=0.008 ug/ml by CLSI broth microdilution method; design: scale not given: the % may be the effect or the level left
# [7] = system: Staphylococcus epidermidis; assay: Antibacterial activity against methicillin-susceptible Staphylococcus epidermidis assessed as percent cumulative susceptible isolates at minimum inhibitory concentration of 1 ug/ml by CLSI broth microdilution method; design: scale not given: the % may be the effect or the level left
# Staphylococcus aureus [8] = assay: Antibacterial activity against Levofloxacin-susceptible Staphylococcus aureus assessed as percent cumulative susceptible isolates at minimum inhibitory concentration of 0.03 ug/ml by CLSI broth microdilution method; design: scale not given: the % may be the effect or the level left
# Staphylococcus aureus [9] = assay: Antibacterial activity against community-associated methicillin-resistant Staphylococcus aureus assessed as percent cumulative susceptible isolates at minimum inhibitory concentration of 0.06 ug/ml by CLSI broth microdilution method; design: scale not given: the % may be the effect or the level left
# Enterococcus faecalis [10] = assay: Antibacterial activity against Enterococcus faecalis assessed as percent cumulative susceptible isolates at minimum inhibitory concentration of 0.06 ug/ml by CLSI broth microdilution method; design: scale not given: the % may be the effect or the level left
# Enterococcus faecalis [11] = assay: Antibacterial activity against Enterococcus faecalis assessed as percent cumulative susceptible isolates at minimum inhibitory concentration of 128 ug/ml by CLSI broth microdilution method; design: scale not given: the % may be the effect or the level left
# Staphylococcus aureus [12] = assay: Antibacterial activity against methicillin-susceptible Staphylococcus aureus assessed as percent cumulative susceptible isolates at minimum inhibitory concentration of <=0.008 ug/ml by CLSI broth microdilution method; design: scale not given: the % may be the effect or the level left
# Pseudomonas aeruginosa [13] = assay: Antibacterial activity against Pseudomonas aeruginosa assessed as percent cumulative susceptible isolates at minimum inhibitory concentration of 8 ug/ml by CLSI broth microdilution method; design: scale not given: the % may be the effect or the level left
# Escherichia coli [14] = assay: Antibacterial activity against Escherichia coli assessed as percent cumulative susceptible isolates at minimum inhibitory concentration of 64 ug/ml by CLSI broth microdilution method; design: scale not given: the % may be the effect or the level left
# Proteus mirabilis [15] = assay: Antibacterial activity against Proteus mirabilis assessed as percent cumulative susceptible isolates at minimum inhibitory concentration of 2 ug/ml by CLSI broth microdilution method; design: scale not given: the % may be the effect or the level left
# Enterococcus faecium [16] = assay: Antibacterial activity against Enterococcus faecium assessed as percent cumulative susceptible isolates at minimum inhibitory concentration of 128 ug/ml by CLSI broth microdilution method; design: scale not given: the % may be the effect or the level left
# [17] = system: Staphylococcus epidermidis; assay: Antibacterial activity against methicillin-susceptible Staphylococcus epidermidis assessed as percent cumulative susceptible isolates at minimum inhibitory concentration of 0.06 ug/ml by CLSI broth microdilution method; design: scale not given: the % may be the effect or the level left
# Klebsiella oxytoca = assay: Antibacterial activity against Klebsiella oxytoca assessed as percent cumulative susceptible isolates at minimum inhibitory concentration of 1 ug/ml by CLSI broth microdilution method; design: scale not given: the % may be the effect or the level left
# Staphylococcus aureus [18] = assay: Antibacterial activity against hospital-associated methicillin-resistant Staphylococcus aureus assessed as percent cumulative susceptible isolates at minimum inhibitory concentration of 1 ug/ml by CLSI broth microdilution method; design: scale not given: the % may be the effect or the level left
# Outline: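 Clinical isolates tested by CLSI broth microdilution using 96-well panels of doubling drug dilutions in cation-adjusted Mueller-Hinton broth with 5% lysed horse blood. MIC was read from these panels. Panel quality control used CLSI ATCC strains, including S. pneumoniae 49619, S. aureus 29213, E. faecalis 29212 and E. coli 25922. Cumulative percentages of isolates were tabulated at each MIC.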
# Staphylococcus aureus [19] = assay: Antibacterial activity against Levofloxacin-susceptible Staphylococcus aureus assessed as percent cumulative susceptible isolates at minimum inhibitory concentration of […] by CLSI broth microdilution method; design: scale not given: the % may be the effect or the level left
# Pseudomonas aeruginosa [20] = assay: Antibacterial activity against Pseudomonas aeruginosa by CLSI M7-A7 broth microdilution method
# Pseudomonas aeruginosa [21] = assay: Antibacterial activity against Pseudomonas aeruginosa assessed as percent cumulative susceptible isolates at minimum inhibitory concentration of 128 ug/ml by CLSI broth microdilution method; design: scale not given: the % may be the effect or the level left
# Enterococcus faecium [22] = assay: Antibacterial activity against Enterococcus faecium by CLSI M7-A7 broth microdilution method
# Staphylococcus aureus [23] = assay: Antibacterial activity against non-levofloxacin susceptible Staphylococcus aureus assessed as percent cumulative susceptible isolates at minimum inhibitory concentration of 64 ug/ml by CLSI broth microdilution method; design: scale not given: the % may be the effect or the level left
# Escherichia coli [24] = assay: Antibacterial activity against Escherichia coli assessed as percent cumulative susceptible isolates at minimum inhibitory concentration of 0.03 ug/ml by CLSI broth microdilution method; design: scale not given: the % may be the effect or the level left
# Proteus mirabilis [25] = assay: Antibacterial activity against Proteus mirabilis assessed as percent cumulative susceptible isolates at minimum inhibitory concentration of 0.5 ug/ml by CLSI broth microdilution method; design: scale not given: the % may be the effect or the level left
# Enterococcus faecalis [26] = assay: Antibacterial activity against Enterococcus faecalis assessed as percent cumulative susceptible isolates at minimum inhibitory concentration of 4 ug/ml by CLSI broth microdilution method; design: scale not given: the % may be the effect or the level left
# Staphylococcus aureus [27] = assay: Antibacterial activity against hospital-associated methicillin-resistant Staphylococcus aureus assessed as percent cumulative susceptible isolates at minimum inhibitory concentration of 4 ug/ml by CLSI broth microdilution method; design: scale not given: the % may be the effect or the level left
# Staphylococcus aureus [28] = assay: Antibacterial activity against non-levofloxacin susceptible Staphylococcus aureus assessed as percent cumulative susceptible isolates at minimum inhibitory concentration of 0.5 ug/ml by CLSI broth microdilution method; design: scale not given: the % may be the effect or the level left
# Staphylococcus aureus [29] = assay: Antibacterial activity against community-associated methicillin-resistant Staphylococcus aureus assessed as percent cumulative susceptible isolates at minimum inhibitory concentration of 0.5 ug/ml by CLSI broth microdilution method; design: scale not given: the % may be the effect or the level left
# Staphylococcus aureus [30] = assay: Antibacterial activity against methicillin-susceptible Staphylococcus aureus assessed as percent cumulative susceptible isolates at minimum inhibitory concentration of […] by CLSI broth microdilution method; design: scale not given: the % may be the effect or the level left
# Acinetobacter baumannii = assay: Antibacterial activity against Acinetobacter baumannii by CLSI M7-A7 broth microdilution method
# Staphylococcus aureus [31] = assay: Antibacterial activity against community-associated methicillin-resistant Staphylococcus aureus assessed as percent cumulative susceptible isolates at minimum inhibitory concentration of […] by CLSI broth microdilution method; design: scale not given: the % may be the effect or the level left
# Pseudomonas aeruginosa [32] = assay: Antibacterial activity against Pseudomonas aeruginosa assessed as percent cumulative susceptible isolates at minimum inhibitory concentration of >=[…] by CLSI broth microdilution method; design: scale not given: the % may be the effect or the level left
# Enterobacter cloacae [33] = assay: Antibacterial activity against Enterobacter cloacae assessed as percent cumulative susceptible isolates at minimum inhibitory concentration of 0.5 ug/ml by CLSI broth microdilution method; design: scale not given: the % may be the effect or the level left
# [34] = system: Stenotrophomonas maltophilia; assay: Antibacterial activity against Stenotrophomonas maltophilia assessed as percent cumulative susceptible isolates at minimum inhibitory concentration of […] by CLSI broth microdilution method; design: scale not given: the % may be the effect or the level left
structure (smiles),measurement,setting,value
C[C@H]1COc2c(N3CCN(C)CC3)c(F)cc3c(=O)c(C(=O)O)cn1c23.C[C@H]1COc2c(N3CCN(C)CC3)c(F)cc3c(=O)c(C(=O)O)cn1c23.O [LEVOFLOXACIN],Activity,Enterobacter cloacae [1],93.1%
same,Activity,Pseudomonas aeruginosa [2],2.2%
same,Activity,[3],3.8%
same,Activity,Escherichia coli [4],78.5%
same,Activity,Enterococcus faecium [5],10.5%
same,Activity,Streptococcus pneumoniae,69.3%
COc1c(N2C[C@@H](C)C[C@H](N)C2)ccc2c(=O)c(C(=O)O)cn(C3CC3)c12 [NEMONOXACIN],Activity,Staphylococcus aureus [6],5.9%
same,Activity,[7],95.3%
same,Activity,Staphylococcus aureus [8],78.3%
same,Activity,Staphylococcus aureus [9],28%
same,Activity,Enterococcus faecalis [10],18.5%
same,Activity,Enterococcus faecalis [11],100%
same,Activity,Staphylococcus aureus [12],5.6%
same,Activity,Pseudomonas aeruginosa [13],78.8%
same,Activity,Escherichia coli [14],98.2%
same,Activity,Proteus mirabilis [15],78.8%
same,Activity,Enterococcus faecium [16],100%
same,Activity,[17],58.1%
same,Activity,Klebsiella oxytoca,100%
same,Activity,Staphylococcus aureus [18],18.2%
same,Activity,Staphylococcus aureus [19],33.8%
same,MIC90,Pseudomonas aeruginosa [20],≥ 8 µg/mL
same,Activity,Pseudomonas aeruginosa [21],97.8%
same,MIC90,Enterococcus faecium [22],128 µg/mL
same,Activity,Staphylococcus aureus [23],100%
same,Activity,Escherichia coli [24],1.5%
same,Activity,Proteus mirabilis [25],54.5%
same,Activity,Enterococcus faecalis [26],98.8%
same,Activity,Staphylococcus aureus [27],57.6%
same,Activity,Staphylococcus aureus [28],19%
same,Activity,Staphylococcus aureus [29],92%
same,Activity,Staphylococcus aureus [30],30.5%
same,MIC90,Acinetobacter baumannii,1 µg/mL
same,Activity,Staphylococcus aureus [31],16%
same,Activity,Pseudomonas aeruginosa [32],100%
same,Activity,Enterobacter cloacae [33],90.3%
same,Activity,[34],3.8%
